Measurements published in ChEMBL document CHEMBL1777805, “2-Arylmethylaminomethyl-5,6-dihydroxychromone derivatives with selective anti-HCV activity” (Bioorg Med Chem Lett, 2011).
pEC50: −log10 of the molar value.

Key:
[1] = Cytotoxicity against human HuH7 cells assessed as reduction in cell proliferation; format: cell-based, Huh-7
[2] = system: Hepatitis C virus; experiment: Antiviral activity against HCV in human HuH7 cells assessed as inhibition of RNA replication after 4 days by FRET-based assay; format: functional, organism-based, Hepacivirus hominis; details: Huh-7, 96 h
Method in brief: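 Huh-7 cells carrying an HCV replicon were seeded at 5 × 10³/well in complete DMEM with 500 µg/mL G418 and held 24 h at 37 °C, 5% CO₂. The medium was then refreshed and compounds were added at 0.1–100 µM (seven levels) from DMSO stock. After 4 days at 37 °C, cells were lysed. NS3 protease FRET signal was read at 340 ex/490 em. IFN-α2b (10000 units/well) served as positive control.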

Row | pEC50 [2] | SMILES | CC50 [1] [µM]
1 | < 4.00 | O=c1cc(CNCc2ccccc2)oc2ccc(O)c(O)c12 | > 100
2 | < 4.00 | O=c1cc(CNCc2ccccc2Cl)oc2ccc(O)c(O)c12 | > 100
3 | < 4.00 | O=c1cc(CNCc2ccccc2Br)oc2ccc(O)c(O)c12 | > 100
4 | 5.20 | O=c1cc(CNCc2ccccc2I)oc2ccc(O)c(O)c12 | 87.3
5 | < 4.00 | O=c1cc(CNCc2ccccc2O)oc2ccc(O)c(O)c12 | > 100
6 | < 4.00 | O=c1cc(CNCc2ccccc2[N+](=O)[O-])oc2ccc(O)c(O)c12 | 41.3
7 | 5.92 | Cc1ccccc1CNCc1cc(=O)c2c(O)c(O)ccc2o1 | 52.2
8 | < 4.00 | O=c1cc(CNCc2cccc(F)c2)oc2ccc(O)c(O)c12 | > 100
9 | 5.44 | O=c1cc(CNCc2cccc(Br)c2)oc2ccc(O)c(O)c12 | > 100
10 | 5.14 | O=c1cc(CNCc2cccc(I)c2)oc2ccc(O)c(O)c12 | > 100
11 | < 4.00 | O=c1cc(CNCc2cccc(O)c2)oc2ccc(O)c(O)c12 | > 100
12 | < 4.00 | O=c1cc(CNCc2cccc([N+](=O)[O-])c2)oc2ccc(O)c(O)c12 | > 100
13 | 5.70 | Cc1cccc(CNCc2cc(=O)c3c(O)c(O)ccc3o2)c1 | > 100
14 | < 4.00 | O=c1cc(CNCc2ccc(F)cc2)oc2ccc(O)c(O)c12 | > 100
15 | < 4.00 | O=c1cc(CNCc2ccc(Br)cc2)oc2ccc(O)c(O)c12 | > 100
16 | 5.39 | O=c1cc(CNCc2ccc(I)cc2)oc2ccc(O)c(O)c12 | 41.7
17 | < 4.00 | O=c1cc(CNCc2ccc(O)cc2)oc2ccc(O)c(O)c12 | 62.7
18 | < 4.00 | O=c1cc(CNCc2ccc([N+](=O)[O-])cc2)oc2ccc(O)c(O)c12 | 73.3
19 | 5.24 | Cc1ccc(CNCc2cc(=O)c3c(O)c(O)ccc3o2)cc1 | > 100
20 | < 4.00 | O=c1cc(CNCc2ccc(Cl)cc2)oc2ccc(O)c(O)c12 | > 100
21 | 4.85 | O=c1cc(CNCc2cccc(Cl)c2)oc2ccc(O)c(O)c12 | > 100
